Compounds with a hit are over-represented: about 1.4% of the library has one in this group of screens.
Tn6 DDE FP – inhibitors of Tn6 peptide binding to fibrin DD(E), primary screen, biochemical, fluorescence polarization, human fibrin, Tn6 probe. 370,000 tested, 0.21% active. Fibrin DD(E) TRITC-Tn6 fluorescence polarization displacement. AID 720509, 2013. inhibition, % at 8.3 µM;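 active = inhibition above a per-campaign cutoff: mean of compounds within control limits plus 3 SD, cut at about 15% in these data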;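 note: 0% = median of all compound wells on the plate and 100% = blocking peptide control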
Target sequence (P02675 whole entry, looked up): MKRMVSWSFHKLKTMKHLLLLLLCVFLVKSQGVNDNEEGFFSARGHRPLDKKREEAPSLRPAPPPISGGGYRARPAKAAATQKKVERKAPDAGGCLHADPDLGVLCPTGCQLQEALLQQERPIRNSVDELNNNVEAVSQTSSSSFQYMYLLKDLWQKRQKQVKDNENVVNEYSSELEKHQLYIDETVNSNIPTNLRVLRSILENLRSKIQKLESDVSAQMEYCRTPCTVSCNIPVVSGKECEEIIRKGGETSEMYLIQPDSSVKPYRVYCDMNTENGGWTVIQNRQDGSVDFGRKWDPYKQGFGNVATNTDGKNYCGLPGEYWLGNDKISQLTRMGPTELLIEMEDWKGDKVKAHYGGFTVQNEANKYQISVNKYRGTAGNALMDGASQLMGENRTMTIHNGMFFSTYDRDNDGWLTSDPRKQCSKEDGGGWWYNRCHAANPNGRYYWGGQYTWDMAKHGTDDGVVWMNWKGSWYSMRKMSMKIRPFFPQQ
FID counter – compounds displacing fluorescent DNA intercalator, primary screen, artefact control for HCV NS3 helicase inhibitor project, biochemical, FID fluorescence; DNA fluorescent intercalator displacement; inhibition, % at 7.9 µM; 290,000 tested, 0.17% active; in the data active = inhibition above about 37%;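 note: 0% = vehicle and 100% = reference compound; higher means more ethidium bromide displaced from hairpin DNA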
Tn7 DDE FP – inhibitors of Tn7 peptide binding to fibrin DD(E), primary screen, biochemical, fluorescence polarization, human fibrin, Tn7 probe; Fibrinogen beta chain (Homo sapiens), P02675; FP displacement of FITC-Tn7 peptide from fibrin DD(E); 0% = median of compound wells per plate; inhibition, % at 8.3 µM; 370,000 tested, 0.13% active;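 active = inhibition above the mean of compounds falling within the control limits plus 3 SD of them, cut at about 14% in these data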;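 note: 0% = plate median of compound wells and 100% = 10 µM Aha-Tn7 peptide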
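Assay system: Fibrin-DD(E) protein isolated from polymerized human fibrin clots; read-out basis: percent inhibition; medium: Tris/NaCl/CaCl2 buffer, pH 7.8; signal: FP measurement; incubation: 10 min plus 3 h, room temperature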
PLCg1 inh – PLC-gamma1 enzyme inhibitors, primary screen, biochemical, fluorescence, purified enzyme; fluorogenic substrate; inhibition, % at 12.2 µM; 370,000 tested, 0.84% active; AID 720700, 2013; in the data active = inhibition above about 9.5%
PLCb3 inh – human PLC-beta3 inhibitors, primary screen, biochemical, fluorescence; inhibition, % at 12.2 µM; 1-phosphatidylinositol 4,5-bisphosphate phosphodiesterase beta-3 (Homo sapiens), Q01970; 370,000 tested, 0.18% active; Purified PLC-beta3, fluorogenic substrate; in the data active = inhibition above about 11%;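 note: 0% = median of compound wells on plate and 100% = full blocker control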
Tn6 DDE ctr – counter-screen hit for Tn6 peptide-fibrin DD(E) binding disruption. shares compounds with Tn6 DDE FP. TRITC-Tn6 fluorescence polarization displacement; 0% = median of compound wells, not DMSO. inhibition, % at 8.3 µM. 680 tested, 2% active. AID 720621;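 active = inhibition above the mean of test compounds lying between the control limits plus 3 SD of those, cut at about 14% in these data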;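 note: 0% = median of compound wells and 100% = wells with Aha-Tn7 blocking peptide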
Tn6 DDE conf – inhibitors of Tn6 peptide binding to fibrin DD(E), confirmation, biochemical, fluorescence polarization, human fibrin, Tn6 probe. AID 720631, 2013. 680 tested, 10% active. FP displacement of TRITC-Tn6 peptide from DD(E); 0% = per-plate median of test wells. shares compounds with Tn6 DDE FP. inhibition, % at 8.3 µM;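 active = inhibition above the mean of compounds lying within the control limits plus 3 SD, cut at about 16% in these data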;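 note: 100% = high control wells holding a competing inhibitor peptide at 10 µM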
* = called active by the depositor; i = inactive; nt = no result given.

SMILES	Tn6 DDE FP	FID counter	Tn7 DDE FP	PLCg1 inh	PLCb3 inh	Tn6 DDE ctr	Tn6 DDE conf
COc1nc(-c2ccccc2Cl)ccc1C#N	17.8*	4.0	5.9	-0.2	-2.9	10.1	7.5
O=C(Nc1cccc(-c2nc3ccccc3[nH]2)c1)c1cccc(NC(=O)c2ccco2)c1	86.2*	4.3	9.4	-34.4	-31.1	5.7	30.4*
Cc1ccc(/C=C/C(=O)O)cc1S(=O)(=O)NCC1CCCO1 (configuration not stated)	3.9	-0.9	4.8	0.7	0.4	nt	nt
CCc1ccc(NC(=S)Nc2cc(OC)c(NC(=O)C(C)C)cc2OC)cc1	25.0*	7.4	-5.0	2.6	0.6	2.5	2.1
CCc1nc2ccc(C(=O)NCCN3CCNC3=O)cn2c1N(CC)Cc1cccc(Br)c1	-5.1	nt	0.6	-6.0	-8.8	nt	nt
Fc1ccc(-c2nc(-c3cccs3)no2)cc1	3.2	-6.2	2.7	2.0	-5.1	nt	nt
c1cc(CNc2ccc3c(c2)OCO3)ccn1	16.5*	-3.7	5.5	-42.8	-60.0	-1.5	-2.8
COc1ccc(CNC(=O)CN(C(=O)c2csnn2)c2ccc(C(C)=O)cc2)cc1	0.9	-8.9	-0.4	4.5	-0.8	nt	nt
O=C(O)c1ccccc1Sc1c([N+](=O)[O-])cc(C(F)(F)F)cc1[N+](=O)[O-]	34.7*	-4.0	12.1	2.4	-2.0	-0.4	-0.3
CCC(=O)OC1(C)C(=O)C=C2C=C(CCCC(=O)OC)OC=C2C1=O (configuration not stated)	7.2	nt	2.3	-54.3	-84.8	nt	nt
COc1ccc(NC(=O)N(C)C[C@@H]2OCc3ccccc3-c3c(n(C)c4ccccc34)C(=O)N([C@H](C)CO)C[C@H]2C)c(OC)c1	17.3*	nt	-6.2	-2.1	-0.2	-3.7	-5.3
Cc1ccc(OCCn2cc(/C(N)=N/O)c3ccccc32)cc1C	1.3	4.6	-2.3	2.5	-1.9	nt	nt
Cc1oc(-c2ccc(-c3ccccc3)cc2)nc1CN(C)C1CCOC1 (configuration not stated)	-2.7	2.2	-0.5	-8.9	-14.2	nt	nt
CCc1cccc(C)c1NC(=O)CN(C)Cc1ccc(Br)cc1	2.2	-24.0	-2.0	3.3	-7.2	nt	nt
CCCC(=O)Nc1cc(OC)c(NC(=S)Nc2cccc(C)c2)cc1OC	26.5*	nt	-3.4	-2.4	-9.2	-2.6	-18.2
COc1ccccc1NS(=O)(=O)c1cccc(NC(=O)Nc2ccc(Cl)cc2)c1	170.1*	1.8	-3.1	8.9	9.5	10.5	23.2*
NC(=O)CSCc1c(Cl)cccc1Cl	-5.2	0.3	5.0	2.4	-1.0	nt	nt
N#C[C@H]1C(O)C(O)c2ccccc2N1C(=O)c1ccccc1 (some centres not stated)	2.1	nt	4.3	2.3	3.1	nt	nt
CCn1c(CSc2nnc(-c3ccncc3)n2CCOC)nc2cc(C(=O)O)ccc21	19.1*	-4.5	1.9	2.9	1.0	-2.1	46.7*
COc1ccc(C(=O)NCc2ccc3c(c2)cc(C)n3C)cc1OC	36.8*	-29.0	4.3	-38.1	-54.7	0.9	1.4
CC12CCC(C(=O)NCC3CCCO3)(OC1=O)C2(C)C (configuration not stated)	15.9*	-2.0	1.6	-2.0	-1.6	4.4	3.4
O=C(CSc1nnc(-c2ccccc2)o1)c1ccc2c(c1)OCCO2	-5.9	-0.5	1.8	5.5	3.0	nt	nt
Fc1cnc(N2CCOCC2)nc1N1CCOCC1	-1.6	-3.8	-1.6	-1.7	-2.3	nt	nt
N=c1c[n+](N2CCOCC2)[n-]o1	19.4*	2.4	1.1	0.1	2.2	-7.6	-18.6
CCCCn1cc([N+](=O)[O-])nc1C	-2.3	-0.8	0.5	-0.4	-7.7	nt	nt
SMILES	Tn6 DDE FP	FID counter	Tn7 DDE FP	PLCg1 inh	PLCb3 inh	Tn6 DDE ctr	Tn6 DDE conf
CCn1c(CSc2n[nH]c(N)n2)nc2cc(C(=O)O)ccc21	28.5*	-3.9	9.2	-10.5	-18.1	-5.8	22.1*
Cc1cccnc1C(NC(=O)C1CCN(CCOc2ccc(Cl)cc2Cl)CC1)c1ccc(Cl)cc1 (configuration not stated)	15.8*	nt	-1.1	-1.1	0.5	6.6	-0.1
COc1ccc(NC(=O)n2ncc3c(C)cccc32)cc1	-2.8	-6.8	1.2	3.6	-6.2	nt	nt
Clc1cccc(-c2nc(NCCN3CCOCC3)c3ccccc3n2)c1	3.3	9.3	-9.1	-2.8	-6.4	nt	nt
CN(CCc1ccccc1)C1CCCN(C(=O)Cn2cccn2)C1 (configuration not stated)	16.8*	-6.5	6.7	-0.5	-6.3	-6.4	-10.3
CCOc1ccc(C(=O)NC2CC(C)(C)NC(C)(C)C2)cc1	4.8	8.1	-6.8	3.6	-5.2	nt	nt
N#C/C(=C\C1=C(N2CCOCC2)C(=C\c2ccc(Cl)cc2)/CC1)C(=O)Nc1ccccc1F	-3.4	-5.1	1.6	-7.5	-4.0	nt	nt
Cc1ccc(SC(C)C(=O)NC(N)=O)c(C)c1 (configuration not stated)	1.9	-5.9	2.3	-1.9	-8.1	nt	nt
COc1ccccc1CN1CC(C(=O)NCCc2ccc(C)o2)CCC1=O (configuration not stated)	20.2*	-37.6	5.9	-2.6	-7.6	8.5	4.3
CC(=O)Nc1ccc(/C=C/c2ccc3cccc([N+](=O)[O-])c3n2)cc1	18.2*	0.2	8.2	1.4	-4.6	5.9	7.4
CCC(C)[C@H](NC(=O)NCc1ccc(Cl)cc1)C(=O)OC (some centres not stated)	17.1*	-5.9	3.8	0.7	3.0	-3.3	-7.6
CCCC(=O)Nc1cc(OC)c(NC(=S)Nc2ccc(CC)cc2)cc1OC	36.0*	nt	4.3	4.2	-3.1	3.8	3.2
O=C(Nc1ccc(-c2cnco2)cc1)c1ccccc1	2.4	-5.8	-2.4	1.5	-3.4	nt	nt
Cc1nnc(SCC(=O)N(CC(C)C)C2CCS(=O)(=O)C2)n1N (configuration not stated)	9.1	nt	0.9	0.9	1.7	nt	nt
COc1ccccc1Oc1ccc(S(=O)(=O)NCc2ccccn2)cc1	15.3*	-20.0	-1.4	0.4	2.8	3.5	6.2

Screening results deposited in PubChem BioAssay by The Scripps Research Institute Molecular Screening Center.
